The values below come from PMC3287054 (Bioorganic & medicinal chemistry letters, 2011).

One series deals with CaCi-8. Briefly: Fluconazole MIC determination, CaCi-8. As to conditions: Candida albicans, read-out: MIC for CaCi-8. The series is classed as cell-based.
For series [1], the system named is C. albicans clinical isolate CaCi-2. Briefly: CaCi-2 growth inhibition in the presence of fluconazole. Format: cell-based, Candida albicans. The method in brief:
(§1)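 Candida albicans clinical isolates were incubated with test compound and a fixed 8 μg/mL fluconazole at 37 °C for 48 h. Growth inhibition was read by Alamar blue fluorometry. Values are the average of at least three runs.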

Series [2] has as its system CaCi-2. Kind of series: Fluconazole MIC determination, CaCi-2. Format: cell-based. As to conditions: Candida albicans, read-out: MIC for CaCi-2.
Series [3] has as its system C. albicans clinical isolate CaCi-8. Kind of series: CaCi-8 growth inhibition in the presence of fluconazole. The series is classed as cell-based, Candida albicans. The note with it: at approximately 1 μM, with fluconazole. In a few lines: as §1
Series [4] deals with CaCi-2. Kind of series: CaCi-2 growth inhibition in the absence of fluconazole. The series is classed as cell-based, Candida albicans.
The test system of series [5] is calcineurin-dependent signaling pathway. Briefly: Yeast reporter assay, calcineurin-dependent signaling. The note with it: Saccharomyces cerevisiae, read-out: IC50 calcineurin-dependent signaling pathway. The series is classed as cell-based. In general terms: A reporter such as luciferase makes a cellular process visible.
Series [6] relates to Hsp90-dependent signaling pathway. Briefly: Yeast reporter assay, Hsp90-dependent signaling. The series is classed as cell-based. As to conditions: Saccharomyces cerevisiae, read-out: IC50 Hsp90-dependent signaling pathway.
The subject of another series is murine 3T3 fibroblasts. Briefly: Mammalian fibroblast toxicity counterscreen. Format: cell-based.
The nature of another series: Aqueous. Format: physicochemical. As to conditions: aqueous / PBS solution, in words.

SMILES strings stand for the structures. ≈ marks a conversion by molar mass, not a printed value. A value given as a limit tells only on which side of the number the result lay.

As for `OC(Cn1cncn1)(Cn1cncn1)c1ccc(F)cc1F` [fluconazole], the figures for the MIC with CaCi-8 and in the series with CaCi-2 [2] were 8 µg/mL (≈ 26.1 µM) and 2 µg/mL (≈ 6.53 µM), respectively. Besides, the inhibition (in general, the drop in the measured response relative to a control, in per cent) at 8 µg/mL in series [1] (Candida albicans, read-out: Baseline growth inhibition in CaCi-2) was 60 to 80%.

Turning to `COC1=C2C[C@@H](C)C[C@H](OC)[C@H](O)[C@@H](C)/C=C(\C)[C@H](OC(N)=O)[C@@H](OC)/C=C\C=C(/C)C(=O)NC(=CC1=O)C2=O` [Geldanamycin], in [1] (Candida albicans, read-out: Growth inhibition (control)), the inhibition at 10 µM was determined as 100%.

On to `O=C(c1ccc(Cl)cc1)N1CCN(c2ccnc3cc(Cl)ccc23)CC1` [Compound 1], for which the “Growth inhibition of CaCi-8” value in [3] was 97–100%. Moreover, the “Effect on CaCi-2 in the absence of fluconazole” value in the series on CaCi-2 [4] is given as “no discernible effect”. The concentration for half-maximal inhibition (IC50) in series [5] and in series [6] was greater than 26 µM in each case. In addition, the “Growth inhibition of CaCi-2” value in series [1] (at approximately 1 μM, with fluconazole) was 97–100%. For the same molecule, in the series on murine 3T3 fibroblasts, the “Concentration up to which murine 3T3 fibroblasts showed no response” value is greater than 26 µM. Further, the Solubility entry in “Aqueous” is reported as “poor aqueous solubility”.
